Source: ChEMBL document CHEMBL1151761, “Radiohalogenated prostate-specific membrane antigen (PSMA)-based ureas as imaging agents for prostate cancer” (J Med Chem, 2008)

Tests used:
Assay type in all cases: ADME, organism-based
Liver = test: Biodistribution in liver of PSMA expressing human PC3 PIP and PSMA deficient human PC3 flu cells xenografted SCID mouse at 2 uCi, iv after 2 hrs; conditions: in vivo
[1] = Ratio of drug level in tumor to kidney of human PSMA expressing PC3 PIP and PSMA deficient human PC3 flu cells xenografted SCID mouse at 2 uCi, iv after 2 hrs; conditions: in vivo
Summary of the method: (§1)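 Male SCID mice carried subcutaneous PSMA+ PC-3 PIP (left shoulder) and PC-3 flu (right shoulder) xenografts, 1-5 × 10^6 cells in HBSS, and were used at 3-5 mm tumor diameter. Tail-vein injection of 2 µCi radioligand; four mice per time point, killed by cervical dislocation. %ID/g from a standard dilution of the dose, decay-corrected, mean ± SD; PIP tumor:organ ratios.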

[2] = Ratio of drug level in tumor to heart of human PSMA expressing PC3 PIP and PSMA deficient human PC3 flu cells xenografted SCID mouse at 2 uCi, iv after 30 mins; conditions: in vivo, 0.5 h; summary of the method: as §1
[3] = Ratio of drug level in tumor to large intestine of human PSMA expressing PC3 PIP and PSMA deficient human PC3 flu cells xenografted SCID mouse at 2 uCi, iv after 5 hrs; conditions: in vivo; summary of the method: as §1
Heart [4] = test: Biodistribution in heart of PSMA expressing human PC3 PIP and PSMA deficient human PC3 flu cells xenografted SCID mouse at 2 uCi, iv after 60 mins; conditions: in vivo, 1 h
Stomach [5] = test: Biodistribution in stomach of PSMA expressing human PC3 PIP and PSMA deficient human PC3 flu cells xenografted SCID mouse at 2 uCi, iv after 2 hrs; conditions: in vivo
Lung [6] = test: Biodistribution in lung of PSMA expressing human PC3 PIP and PSMA deficient human PC3 flu cells xenografted SCID mouse at 2 uCi, iv after 30 mins; conditions: in vivo, 0.5 h
Spleen = test: Biodistribution in spleen of PSMA expressing human PC3 PIP and PSMA deficient human PC3 flu cells xenografted SCID mouse at 2 uCi, iv after 5 hrs; conditions: in vivo
Stomach [7] = test: Biodistribution in stomach of PSMA expressing human PC3 PIP and PSMA deficient human PC3 flu cells xenografted SCID mouse at 2 uCi, iv after 30 mins; conditions: in vivo, 0.5 h
Blood = test: Biodistribution in blood of PSMA expressing human PC3 PIP and PSMA deficient human PC3 flu cells xenografted SCID mouse at 2 uCi, iv after 30 mins; conditions: in vivo, 0.5 h
[8] = Ratio of drug level in PC3 PIP tumor to PC3 flu tumor of human PSMA expressing PC3 PIP and PSMA deficient human PC3 flu cells xenografted SCID mouse at 2 uCi, iv after 5 hrs; conditions: in vivo; summary of the method: as §1
[9] = Ratio of drug level in tumor to spleen of human PSMA expressing PC3 PIP and PSMA deficient human PC3 flu cells xenografted SCID mouse at 2 uCi, iv after 5 hrs; conditions: in vivo
Summary of the method: (§2)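 Male SCID mice carried subcutaneous xenografts: PSMA+ PC-3 PIP behind the left shoulder and PSMA− PC-3 flu behind the right, 1–5 × 10^6 cells in HBSS. Mice were used at 3–5 mm tumor diameter. 2 μCi was given by tail vein, and 4 mice per time point were killed by cervical dislocation. %ID/g came from a standard dilution of the dose, decay-corrected. Ratio is PIP tumor %ID/g to organ %ID/g.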

Kidney = test: Biodistribution in kidney of PSMA expressing human PC3 PIP and PSMA deficient human PC3 flu cells xenografted SCID mouse at 2 uCi, iv after 60 mins; conditions: in vivo, 1 h
[10] = Ratio of drug level in tumor to blood of human PSMA expressing PC3 PIP and PSMA deficient human PC3 flu cells xenografted SCID mouse at 2 uCi, iv after 60 mins
Summary of the method: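 Male SCID mice carried subcutaneous xenografts of PSMA+ PC-3 PIP cells behind the left shoulder and PSMA− PC-3 flu cells behind the right (1–5 × 10^6 cells in HBSS), used at a tumour diameter of 3–5 mm. Each mouse received 2 μCi of radioiodinated tracer via the tail vein. Tissues were harvested at each time point for %ID/g against a standard dilution of the dose, decay-corrected. Ratios are PIP tumour:organ.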

[11] = Ratio of drug level in tumor to stomach of human PSMA expressing PC3 PIP and PSMA deficient human PC3 flu cells xenografted SCID mouse at 2 uCi, iv after 60 mins; conditions: in vivo, 1 h; summary of the method: as §2
[12] = Ratio of drug level in tumor to muscle of human PSMA expressing PC3 PIP and PSMA deficient human PC3 flu cells xenografted SCID mouse at 2 uCi, iv after 5 hrs; conditions: in vivo; summary of the method: as §1
[13] = Ratio of drug level in tumor to lung of human PSMA expressing PC3 PIP and PSMA deficient human PC3 flu cells xenografted SCID mouse at 2 uCi, iv after 5 hrs; conditions: in vivo; summary of the method: as §1
[14] = Ratio of drug level in tumor to pancreas of human PSMA expressing PC3 PIP and PSMA deficient human PC3 flu cells xenografted SCID mouse at 2 uCi, iv after 30 mins; conditions: in vivo, 0.5 h; summary of the method: as §1
[15] = Biodistribution in PC3 flu tumor of PSMA expressing human PC3 PIP and PSMA deficient human PC3 flu cells xenografted SCID mouse at 2 uCi, iv after 2 hrs; conditions: in vivo; summary of the method: as §1
[16] = Ratio of drug level in tumor to large intestine of human PSMA expressing PC3 PIP and PSMA deficient human PC3 flu cells xenografted SCID mouse at 2 uCi, iv after 2 hrs; conditions: in vivo; summary of the method: as §1
Pancreas = test: Biodistribution in pancreas of PSMA expressing human PC3 PIP and PSMA deficient human PC3 flu cells xenografted SCID mouse at 2 uCi, iv after 60 mins; conditions: in vivo, 1 h
[17] = Ratio of drug level in tumor to lung of human PSMA expressing PC3 PIP and PSMA deficient human PC3 flu cells xenografted SCID mouse at 2 uCi, iv after 30 mins; conditions: in vivo, 0.5 h; summary of the method: as §1
[18] = Ratio of drug level in tumor to muscle of human PSMA expressing PC3 PIP and PSMA deficient human PC3 flu cells xenografted SCID mouse at 2 uCi, iv after 30 mins; conditions: in vivo, 0.5 h; summary of the method: as §1
Lung [19] = test: Biodistribution in lung of PSMA expressing human PC3 PIP and PSMA deficient human PC3 flu cells xenografted SCID mouse at 2 uCi, iv after 2 hrs; conditions: in vivo
Stomach [20] = test: Biodistribution in stomach of PSMA expressing human PC3 PIP and PSMA deficient human PC3 flu cells xenografted SCID mouse at 2 uCi, iv after 60 mins; conditions: in vivo, 1 h
[21] = Biodistribution in large intestine of PSMA expressing human PC3 PIP and PSMA deficient human PC3 flu cells xenografted SCID mouse at 2 uCi, iv after 30 mins; conditions: in vivo, 0.5 h; summary of the method: as §1
Heart [22] = test: Biodistribution in heart of PSMA expressing human PC3 PIP and PSMA deficient human PC3 flu cells xenografted SCID mouse at 2 uCi, iv after 30 mins; conditions: in vivo, 0.5 h
[23] = Ratio of drug level in tumor to spleen of human PSMA expressing PC3 PIP and PSMA deficient human PC3 flu cells xenografted SCID mouse at 2 uCi, iv after 2 hrs; conditions: in vivo; summary of the method: as §2
[24] = Biodistribution in small intestine of PSMA expressing human PC3 PIP and PSMA deficient human PC3 flu cells xenografted SCID mouse at 2 uCi, iv after 2 hrs; conditions: in vivo; summary of the method: as §1

O=C(O)CC[C@H](NC(=O)N[C@@H](CCCCNC(=O)c1ccc([18F])cc1)C(=O)O)C(=O)O
Drug uptake (Liver): 11.7 % ID/g | Ratio [1]: 0.1 | Ratio [2]: 11 | Ratio [3]: 6 | Drug uptake (Heart [4]): 0.2 % ID/g | Drug uptake (Stomach [5]): 0.3 % ID/g | Drug uptake (Lung [6]): 1.7 % ID/g | Drug uptake (Spleen): 1 % ID/g | Drug uptake (Stomach [7]): 0.8 % ID/g | Drug uptake (Blood): 2.5 % ID/g | Ratio [8]: 35 | Ratio [9]: 3.5 | Drug uptake (Kidney): 48 % ID/g | Kp at 1 h [10]: 9 | Ratio [11]: 26 | Ratio [12]: 35 | Ratio [13]: 35 | Ratio [14]: 11 | Drug uptake [15]: 0.25 % ID/g | Ratio [16]: 19 | Drug uptake (Pancreas): 0.3 % ID/g | Ratio [17]: 5 | Ratio [18]: 4 | Drug uptake (Lung [19]): 1 % ID/g | Drug uptake (Stomach [20]): 0.25 % ID/g | Drug uptake [21]: 1.2 % ID/g | Drug uptake (Heart [22]): 0.8 % ID/g | Ratio [23]: 1 | Drug uptake [24]: 0.3 % ID/g
